Test results from ChEMBL document CHEMBL1124872, “Guanosine analogues. Synthesis of nucleosides of certain 3-substituted 6-aminopyrazolo[3,4-d]pyrimidin-4(5H)-ones as potential immunotherapeutic agents” (1990).

Experiments:
Type in all cases: functional
[1] = tested on: Mus musculus; experiment: In vivo effect of Guanosines on murine NK cell activity at E:T ratio of 100:1
Procedure, shortened: (§1)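 Mice dosed ip with 150 mg/kg in 2% aqueous sodium bicarbonate, split as 75 mg/kg b.i.d. for 1 day; controls got 2% sodium bicarbonate alone; groups of two. Spleens taken after 24 h; splenocytes tested ex vivo against 51Cr-labelled YAC-1 T-cell lymphoma targets in a 4 h 51Cr release assay, in triplicate, at two effector:target ratios.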

[2] = tested on: Semliki Forest virus; experiment: Effect of compound on forest virus infection in mice at the dose of 100 mg/kg; tested over 12 mice
Procedure, shortened: (§2)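 Female Swiss Webster mice, about 20 g, received test compound intraperitoneally in aqueous 2% sodium bicarbonate. The daily dose was split into two halves given 24 h and 18 h before lethal Semliki Forest virus inoculation. Placebo mice got 2% sodium bicarbonate alone (0.1 mL/injection). The read-outs were survivors per group and mean survival time with standard deviation.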

[3] = tested on: Semliki Forest virus; experiment: Effect of compound on forest virus infection in mice, Mean survival time through 21 days at 200 mg/kg dose; procedure, shortened: as §2
[4] = tested on: Mus musculus; experiment: In vivo effect of Guanosines on murine NK cell activity at E:T ratio of 50:1; procedure, shortened: as §1
[5] = tested on: Semliki Forest virus; experiment: Effect of compound on forest virus infection in mice, Mean survival time through 21 days at 100 mg/kg dose; procedure, shortened: as §2
[6] = tested on: Semliki Forest virus; experiment: Effect of compound on forest virus infection in mice at the dose of 200 mg/kg; tested over 11 mice; procedure, shortened: as §2
[7] = tested on: Semliki Forest virus; experiment: Effect of compound on forest virus infection in mice at the dose of 200 mg/kg; Tested over 12 mice; procedure, shortened: as §2
[8] = tested on: Semliki Forest virus; experiment: Effect of compound on forest virus infection in mice at the dose of 100 mg/kg; Tested over 12 mice; procedure, shortened: as §2
[9] = tested on: Semliki Forest virus; experiment: Effect of compound on forest virus infection in mice at the dose of 200 mg/kg; tested over 12 mice; procedure, shortened: as §2
[10] = tested on: Mus musculus; experiment: In vivo effect of Guanosines on murin NK cell activity at E:T ratio of 100:1; procedure, shortened: as §1

SMILES | Cytotoxicity [1] | Survivors / total [2] | Mean survival time [3] | Cytotoxicity [4] | Mean survival time [5] | Survivors / total [6] | Survivors / total [7] | Survivors / total [8] | Survivors / total [9] | Cytotoxicity [10]
Cc1nn(C2O[C@H](CO)[C@@H](O)[C@H]2O)c2nc(N)[nH]c(=O)c12 (stereo partly drawn) | 29.7% | 8 | 6.4 days | 17% | 8 days | 6 |  |  |  | 
Nc1nc2c(cnn2C2O[C@H](CO)[C@@H](O)[C@H]2O)c(=O)[nH]1 (stereo partly drawn) | 41.1% |  | > 21 days | 26.9% | 9 days |  | 12 | 9 |  | 
N=c1[nH]c(=O)c2c(-c3ccccc3)nn(C3O[C@H](CO)[C@@H](O)[C@H]3O)c2[nH]1 (stereo partly drawn) |  | 1 | 7.2 days |  | 6 days |  |  |  | 0 | 
Nc1nc(=O)c2sc(=O)n([C@@H]3O[C@H](CO)[C@@H](O)[C@H]3O)c2[nH]1 [ISATORIBINE] |  |  | >21 days |  | 11.5 days |  | 12 | 10 |  | 
Nc1nc2c(c(=O)[nH]1)c(=O)[nH]n2C1O[C@H](CO)[C@@H](O)[C@H]1O (stereo partly drawn) |  |  | 6.9 days |  | 7 days |  |  |  | 0% | 
Nc1nc2c(c(C(=O)O)nn2C2O[C@H](CO)[C@@H](O)[C@H]2O)c(=O)[nH]1 (stereo partly drawn) |  | 1 | 6.3 days |  | 6 days |  |  |  | 3 | 
Nc1nc2c(c(N)nn2C2O[C@H](CO)[C@@H](O)[C@H]2O)c(=O)[nH]1 (stereo partly drawn) | 25% |  | 6.8 days | 16.8% | 6.2 days |  | 3 | 1 |  | 
COc1nn(C2O[C@H](CO)[C@@H](O)[C@H]2O)c2nc(N)[nH]c(=O)c12 (stereo partly drawn) |  |  | 8.6 days |  | 7.8 days |  |  | 2 | 2 | 
Nc1nc2c(c(Br)nn2C2O[C@H](CO)[C@@H](O)[C@H]2O)c(=O)[nH]1 (stereo partly drawn) |  |  | 9 days | 24.4% | 9 days |  | 11 | 11 |  | 33.2%
